Bioassay records: PubChem, several laboratories
GPR7 antagonist: GPR7 receptor antagonists, primary screen, cell-based, fluorescence, single concentration; Neuropeptides B/W receptor type 1 (Homo sapiens), P48145; GPR7-expressing cells, fluorescence antagonist assay; 1.1% of 290,000 active; inhibition, % at 4.4 µM; in the data active = inhibition above about 16%, passing the limit was not always enough;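 note: cells stimulated with the agonist NPW; 0% = agonist with vehicle and 100% = vehicle without agonist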
Target sequence (P48145 whole entry, looked up): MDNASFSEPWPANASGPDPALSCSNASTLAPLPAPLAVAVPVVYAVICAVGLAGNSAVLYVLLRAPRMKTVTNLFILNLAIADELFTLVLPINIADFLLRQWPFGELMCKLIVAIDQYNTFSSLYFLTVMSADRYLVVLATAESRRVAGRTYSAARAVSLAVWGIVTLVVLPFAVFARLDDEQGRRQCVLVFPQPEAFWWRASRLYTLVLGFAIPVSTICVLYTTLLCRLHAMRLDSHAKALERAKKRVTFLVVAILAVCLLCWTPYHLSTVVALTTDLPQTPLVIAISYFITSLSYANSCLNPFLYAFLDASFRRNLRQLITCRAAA
TRPN1 ag: zebrafish TRPN1 channel agonists, primary screen, cell-based, HEK293, calcium fluorescence; transient receptor potential cation channel N1 (TRPN1/NompC), Danio rerio; HEK293 zebrafish TRPN1-YFP, Fluo-8 calcium fluorescence; 100% = response to 87 µM carbachol; activation, % at 3 µM; 0.18% of 220,000 active; AID 1424, 2008;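 active = activation above its plate's cutoff, the mean activation of test wells on that plate plus 3 SD, cut at about 19% in these data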;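 note: 0% = DMSO alone and 100% = 87 µM carbachol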
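Material: zebrafish TRPN1-YFP in HEK293 cells; Doses: single test compound dose, 3 µM nominal, 0.3% DMSO; Timing: dye loading 1 h at 37 °C, then 30 min room temperature; Technique: intracellular calcium fluorescence with Fluo-8; Benchmarks: high carbachol 87 µM, low DMSO alone.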
TRPML3 agonist: human TRPML3 channel agonists, primary screen, cell-based, HEK293 TRPML3-YFP, Fluo-8 calcium fluorescence, 3 µM | 100% = the carbachol control signal | Mucolipin-3 (Homo sapiens), Q8TDD5 | AID 1448, 2008 | activation, % at 3 µM | 0.29% of 220,000 active;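 active = activation above its plate's cutoff, the mean activation of the plate's test wells plus 3 SD, cut at about 12% in these data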;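 note: 0% = DMSO only wells and 100% = carbachol wells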
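Test system: TRPML3-YFP stable HEK293 cells. Doses: single point at 3 µM. Incubation: dye loading 1 h 37 °C then 30 min ambient, 125 s read. Signal: Fluo-8 calcium dye fluorescence, ex 470-495, em 515-575 nm. Measure: percent activation from peak-to-basal fluorescence ratio, scaled between DMSO and carbachol.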
TAAR1 ag: human TAAR1 agonists, primary screen, Fluo-8 calcium fluorescence, CHO RD-HGA16 cells; Trace amine-associated receptor 1 (Homo sapiens), Q96RJ0; vehicle wells 0%, saturating PEA agonist 100%; 0.99% of 360,000 active; activation, % at 3 µM;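 active = activation above the mean activation of all test compounds in the run plus 3 SD, cut at about 38% in these data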
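System: CHO RD-HGA16 cells carrying human TAAR1 plus Gα16; Incubation: 17-24 h seeding, 75 min 37 °C dye, 30 min RT; Measured by: Fluo-8 fluorescence, 5 s baseline then 140 s kinetic read; Control set: DMSO and PEA EC100; Replication: single well for each compound.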
LANA-H2A inh: blockers of LANA interaction with H2A/H2B – biochemical, FP readout, HTS, primary screen; Protein LANA1 (Human herpesvirus 8 type P (isolate GK18)), Q9QR71; cell-free LANA-H2A/H2B peptide, fluorescence polarization; inhibition, % (no concentration beside the values); 0.6% of 320,000 active; in the data active = inhibition mostly above about 10%, no sharp cut-off; inactive = mostly below about 6.7%
TAAR1 antag: human TAAR1 antagonists, primary screen, Fluo-8 calcium fluorescence, CHO RD-HGA16 cells | inhibition, % at 3 µM | 1.5% of 360,000 active | antagonist | Trace amine-associated receptor 1 (Homo sapiens), Q96RJ0;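 active = inhibition above a per-plate cutoff, the mean inhibition of test compounds on that plate plus 3 SD, cut at about 49% in these data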;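 note: 0% = DMSO plus EC80 beta-PEA response and 100% = DMSO alone without agonist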
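System: RD-HGA16 CHO cells with stable hTAAR1 and Gα16 | Probe or stimulus: EC80 β-phenethylamine stimulus | Dosing: 3 µM, single point | Times: Dye loading 75 min at 37 °C, then 30 min room temperature | Measured by: Fluo-8 calcium-sensitive fluorescence | Read-out basis: % inhibition of agonist calcium response | Replicates: n of 1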
Numbers without * were called inactive; . = no result shown. A selection: hits, their analogues and other compounds. The true share with any hit is near 3.4%.

SMILES	GPR7 antagonist	TRPN1 ag	TRPML3 agonist	TAAR1 ag	LANA-H2A inh	TAAR1 antag
C=CCN(C(=O)CN1CCCCC1)c1nc(-c2ccccc2)cs1	3.1	.	.	-2.6	1.0	-10.6
CC1=N/C(=C\c2ccc([N+](=O)[O-])cc2)C(=O)N1c1ccc(C)c(Cl)c1	.	.	.	-1.3	.	4.6
N#CC(C#N)=C(Nc1ccc(F)cc1)SCc1cccc(Br)c1	1.2	25.2*	20.8*	6.5	-1.3	30.0
NC(=O)C1CCN(C(c2ccccc2Cl)c2nnnn2Cc2ccc3c(c2)OCO3)CC1 (stereo not given)	-6.2	0.4	0.7	13.0	25.9*	-7.2
CC(C)(C)[C@@H]1CCC(=O)N(CC[C@H](Sc2ccccc2)c2ccccc2)CC1	-3.9	.	.	12.7	5.6	41.6
Cc1ccc(Cl)cc1N1CCN(C(=O)CCS(=O)(=O)c2ccc3c(c2)NC(=O)CO3)CC1	-4.3	.	.	15.8	0.4	63.3*
CNCCC(Oc1ccc(C(F)(F)F)cc1)c1ccccc1 (stereo not given)	16.9	0.7	1.6	31.4	13.3*	3.6
COc1cc(NC(=O)COc2ccccc2[N+](=O)[O-])ccc1NC(=O)c1cccs1	-9.1	2.0	-0.6	3.0	.	-14.1
COc1ccc(O)c(CNn2c(-c3ccc(Br)cc3)nc3ccccc3c2=O)c1	-7.0	0.3	0.6	1.4	0.1	43.0
CCN1/C(=C/c2ccc3cc(C)ccc3[n+]2CC)Sc2ccccc21	43.6*	83.4*	29.9*	25.9	-134.5	55.8*
CCCCN(C(=O)C(C)N1C(=O)c2ccccc2C1=O)c1c(N)n(CC(C)C)c(=O)[nH]c1=O (stereo not given)	.	.	.	5.6	13.6*	-8.1
Cc1nc(C2CC(=O)OC23CCCCC3)cs1 (stereo not given)	-0.1	0.9	1.1	1.3	-5.5*	4.3
CC(=O)Nc1ccc(S[C@@H](CCN2CC[C@H](C(C)(C)C)CCC2=O)c2ccccc2)cc1	.	.	.	17.0	3.5	48.7*
COc1ccc(-c2sc3ccccc3c2-c2ccc(O)cc2)cc1	.	.	.	5.7	-0.6	31.7
Cc1ccc(CN2CCN(C3CCC3)CC2CCO)cc1 (stereo not given)	-17.9	.	.	2.2	2.6	-20.7
O=C1CC(C(=O)N2CCN(c3ccccn3)CC2)CN1Cc1ccccc1Cl (stereo not given)	.	.	.	0.2	-2.4	-14.8
Cc1ccccc1S(=O)(=O)N1[C@@H](c2ccc(Cl)cc2)C(C(=O)O)=CC[C@H]1c1ccc(Cl)cc1	.	.	.	-1.4	60.0*	42.6
Cc1ccc(-c2nnc(SCC(=O)N/N=C/c3ccc(C(=O)O)cc3)n2C2CCCCC2)cc1	-14.9	.	.	0.1	12.3*	-0.2
O=[N+]([O-])c1ccc(-c2nc(Nc3cccc(O)c3)c3ccccc3n2)cc1	18.1	.	.	5.9	-4.3	55.4*
Cc1cc2nc(N=C(N)N)nc(C)c2cc1C	19.0*	-0.5	-0.4	0.7	.	-4.7
C=CCn1c2ccccc2c2nnc(SCCN3CCCCC3)nc21	-23.6	.	.	3.7	1.7	-17.0
CCCNC(=O)Cn1cnc2sc(C(=O)N3CCN(Cc4ccc5c(c4)OCO5)CC3)c(C)c2c1=O	-7.9	1.5	1.9	1.1	3.7	2.9
O=C(C(=O)N1CCC(CNS(=O)(=O)c2cccc(C(F)(F)F)c2)CC1)c1cc2ccccc2o1	.	.	.	-0.7	.	-12.0
CC(C)C[C@@H](CN1CCC[C@@H]1CN1C(=S)NC[C@@H]1Cc1ccc(O)cc1)N1C[C@H](Cc2ccc(O)cc2)N(CC2CCCCCC2)C1=S	.	.	.	-1.4	.	-33.7
CCc1ccc(C(C)NC(=S)NC2CCCCC2)cc1 (stereo not given)	-17.2	.	.	.	2.1	.
CN1CCN(C(=O)c2cc3c(c(-c4cccc(-c5cc6ccccc6o5)c4)n2)[C@H](CCO)N(S(=O)C(C)(C)C)C3)CC1 (stereo not given in full)	.	.	.	20.7	.	50.4*
COc1ccccc1CNC(=O)CCC(=O)Nc1nnc(C(C)C)s1	-4.3	-0.4	0.6	0.6	19.9*	4.0
